Test results reported in publication PMC3180826 (ACS chemical neuroscience, 2010).
Where a chain is given by its changes, count along the chain named.

Columns and labels:
hM2 = molecular target: T1, hM2 (Homo sapiens, UniProt P08172); experiment: Calcium mobilization assay, agonist mode, M2; type: cell-based; settings: up to 30 μM
T1 sequence (P08172 1-466): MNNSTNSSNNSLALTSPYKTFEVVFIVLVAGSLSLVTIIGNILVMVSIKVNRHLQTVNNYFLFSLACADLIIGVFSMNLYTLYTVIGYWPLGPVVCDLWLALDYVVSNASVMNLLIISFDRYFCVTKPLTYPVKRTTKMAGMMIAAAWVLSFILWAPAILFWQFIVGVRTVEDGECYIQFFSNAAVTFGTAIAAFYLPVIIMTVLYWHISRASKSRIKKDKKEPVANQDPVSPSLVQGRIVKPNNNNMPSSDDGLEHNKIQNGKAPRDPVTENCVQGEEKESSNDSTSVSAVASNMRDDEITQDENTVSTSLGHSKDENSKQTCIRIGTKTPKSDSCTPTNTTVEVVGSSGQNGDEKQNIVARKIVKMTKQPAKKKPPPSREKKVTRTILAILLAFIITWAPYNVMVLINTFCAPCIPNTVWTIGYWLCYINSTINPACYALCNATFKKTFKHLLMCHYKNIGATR
Method in brief: (§1)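 CHO-K1 cells stably expressing hM2/Gqi5 or rM4/Gqi5 (6 × 10^4 cells/well), or hM3 or hM5 (5 × 10^4 cells/well), were cultured overnight at 37 °C in 5% CO2. Cells were loaded with 2 μM Fluo-4 AM for 1 h at 37 °C in HBSS with 20 mM HEPES and 2.5 mM probenecid, pH 7.4. Eight-point test compound concentration series were added at 19 s of a 130 s read. Calcium flux was read as fluorescence fold over basal.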

rM4 = molecular target: T2, rM4 (Rattus norvegicus, UniProt P08485); experiment: Calcium mobilization assay, agonist mode, M4; type: cell-based; settings: up to 30 μM
T2 sequence (P08485 1-478): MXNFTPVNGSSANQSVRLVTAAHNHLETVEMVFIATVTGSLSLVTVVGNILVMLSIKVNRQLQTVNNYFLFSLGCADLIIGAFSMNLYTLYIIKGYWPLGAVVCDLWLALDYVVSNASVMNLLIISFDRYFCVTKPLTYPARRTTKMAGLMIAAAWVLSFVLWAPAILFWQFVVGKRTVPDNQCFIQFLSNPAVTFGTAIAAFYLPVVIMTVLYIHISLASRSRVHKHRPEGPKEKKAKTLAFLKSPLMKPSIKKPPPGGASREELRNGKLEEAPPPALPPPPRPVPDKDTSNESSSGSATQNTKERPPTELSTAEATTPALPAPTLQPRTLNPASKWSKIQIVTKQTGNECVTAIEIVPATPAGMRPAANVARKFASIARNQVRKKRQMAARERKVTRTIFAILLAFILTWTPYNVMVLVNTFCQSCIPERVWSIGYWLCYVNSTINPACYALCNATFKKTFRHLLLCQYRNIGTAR
Method in brief: as §1

rM1 Y381A = molecular target: T3, rM1 Y381A (Rattus norvegicus, UniProt P08482, Y381A); experiment: Calcium mobilization in rM1 Y381A; type: cell-based
T3 sequence (P08482 1-460 Y381A): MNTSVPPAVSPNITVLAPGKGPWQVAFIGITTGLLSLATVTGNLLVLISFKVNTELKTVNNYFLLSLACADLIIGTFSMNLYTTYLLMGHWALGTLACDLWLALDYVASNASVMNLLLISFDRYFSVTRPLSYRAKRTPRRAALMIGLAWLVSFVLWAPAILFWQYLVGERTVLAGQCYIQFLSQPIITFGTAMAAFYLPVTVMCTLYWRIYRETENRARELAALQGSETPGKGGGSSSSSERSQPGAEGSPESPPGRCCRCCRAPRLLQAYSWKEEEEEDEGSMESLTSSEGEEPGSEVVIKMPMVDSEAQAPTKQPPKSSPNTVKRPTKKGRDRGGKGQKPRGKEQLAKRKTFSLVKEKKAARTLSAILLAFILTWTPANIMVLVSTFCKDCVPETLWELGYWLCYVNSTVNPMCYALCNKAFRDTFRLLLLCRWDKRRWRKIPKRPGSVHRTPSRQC

M1 = molecular target: T4, M1 (Rattus norvegicus, UniProt P08482); experiment: [3H]-NMS competition binding, M1 CHO membranes; settings: concentrations well above those required to fully activate M1
T4 sequence (P08482 1-460): T3 sequence (P08482 1-460 Y381A) with A381Y

M3 = M3 (Homo sapiens, UniProt P20309); experiment: [3H]-NMS competition binding, M3 CHO membranes; settings: concentrations well above those required to fully activate M1
Chain of M3 (P20309 whole entry): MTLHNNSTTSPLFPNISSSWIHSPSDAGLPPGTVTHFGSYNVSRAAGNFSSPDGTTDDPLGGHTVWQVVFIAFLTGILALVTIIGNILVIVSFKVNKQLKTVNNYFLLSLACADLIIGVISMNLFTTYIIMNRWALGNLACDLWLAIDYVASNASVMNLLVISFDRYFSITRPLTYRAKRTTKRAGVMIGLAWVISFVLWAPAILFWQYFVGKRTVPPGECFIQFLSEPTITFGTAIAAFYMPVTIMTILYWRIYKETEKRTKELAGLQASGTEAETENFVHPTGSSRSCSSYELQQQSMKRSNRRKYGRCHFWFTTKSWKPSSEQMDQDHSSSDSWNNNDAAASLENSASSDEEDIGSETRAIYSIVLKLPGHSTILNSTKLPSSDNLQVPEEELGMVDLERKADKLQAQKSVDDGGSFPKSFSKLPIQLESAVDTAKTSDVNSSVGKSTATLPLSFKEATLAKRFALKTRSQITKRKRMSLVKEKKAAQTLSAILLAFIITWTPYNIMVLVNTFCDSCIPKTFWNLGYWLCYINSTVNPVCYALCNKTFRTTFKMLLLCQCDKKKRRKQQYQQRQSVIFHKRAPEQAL

M4 = molecular target: T5, M4 (Rattus norvegicus, UniProt P08485); experiment: [3H]-NMS competition binding, M4 CHO membranes; settings: concentrations well above those required to fully activate M1
T5 sequence (P08485 1-478): T2 sequence (P08485 1-478)

[1] = Plasma-brain exposure profile PK study; type: in vivo; settings: rat
Method in brief: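 Test compound was dissolved in sterile water at 5 mg/mL and dosed at 10 mg/kg ip in male Sprague–Dawley rats (225–250 g). Plasma and brain were collected at 0.5, 1, 2, 4 and 8 h, with three rats per time point. Brains were homogenized 1:3 in PBS, and samples were extracted by acetonitrile/0.1% formic acid precipitation with internal standard. Quantification was by LC-MS/MS SRM (10–2000 ng/mL calibration), with noncompartmental analysis.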

## CCOC(=O)N1CCC(NCCNC(=O)c2ccccc2)CC1 [VU0184670, ethyl 4-(2-benzamidoethylamino)piperidine-1-carboxylate]
hM2
  agonist activity at M2: no activity
rM4
  agonist activity at M4: no activity
rM1 Y381A
  EC50: 304 ± 156 nM
rM1 Y381A; M1Y381A CHO cells vs WT M1 CHO cells
  potency at M1 Y381A compared with WT M1: potencies similar to those observed in WT M1 CHO cells
rM1 Y381A; rM1 Y381A cells
  rM1 Y381A AChmax (maximal efficacy): 63.25 % max
M1
  reduction of [3H]-NMS binding to M1: did not reduce
M3
  reduction of [3H]-NMS binding to M3: did not reduce
M4
  reduction of [3H]-NMS binding to M4: did not reduce
[1]; 10 mg/kg i.p., brain
  brain level: 14490.12 ± 2663.82 ng/mL
[1]; 10 mg/kg i.p., plasma
  plasma level: 311.86 ± 20.77 ng/mL
[1]; i.p. administration
  central penetrance: centrally-penetrant
